Results as given in ChEMBL document CHEMBL1123109, “Alkyl esters of 3-adenin-9-yl-2-hydroxypropanoic acid: a new class of broad-spectrum antiviral agents” (1985).
Converted amounts (≈) assume the structure as drawn.

Columns and labels:
Type in all cases: functional
[1] = test system: Vesicular stomatitis virus; test: Inhibition of Vesicular stomatitis virus induced cytopathicity in BALB/3T3 cells.; details: in Mus musculus
Method in brief: (§1)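 Vesicular stomatitis virus was inoculated at 100 CCID50 (100× the dose infecting 50% of cells) in each cell type: human embryonic skin-muscle fibroblasts, LR-strain trisomy-21 fibroblasts, HEp-2, CV-1, BS-C-1, Balb/3T3, RK13, human kidney, HeLa and Vero. CPE was read at 1–2 days in every cell type, once complete in untreated infected controls. The MIC is the concentration giving a 50% reduction in cytopathogenicity.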

[2] = test system: Vesicular stomatitis virus; test: Inhibition of Vesicular stomatitis virus induced cytopathicity in BS-C-1 cells.; method in brief: as §1
[3] = test system: Vesicular stomatitis virus; test: Inhibition of Vesicular stomatitis virus induced cytopathicity in CV-1 cells.; method in brief: as §1
[4] = test system: Vesicular stomatitis virus; test: Inhibition of Vesicular stomatitis virus induced cytopathicity in E6SM cells.; method in brief: as §1
HK = test: Minimum inhibitory concentration which is required to reduce virus-induced cytopathogenicity by 50% against Vesicular stomatitis virus in human kidney,; method in brief: as §1
[5] = test system: Vesicular stomatitis virus; test: Inhibition of Vesicular stomatitis virus induced cytopathicity in HEp-2 cells.; method in brief: as §1
Coxsackievirus B4 = test: Inhibition of Coxsackie B4 virus induced cytopathicity in HeLa cells.; details: Enterovirus B
[6] = test system: Vesicular stomatitis virus; test: Inhibition of Vesicular stomatitis virus induced cytopathicity in HeLa cells.; method in brief: as §1
HeLa = test: Cytotoxic concentration against HeLa cells.; details: Homo sapiens
Method in brief: (§2)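 Uninfected cells were incubated with compound for the same duration as the matching antiviral assay. The minimum cytotoxic concentration is the lowest one causing a microscopically detectable change in normal cell morphology.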

PRK = test: Cytotoxic concentration against PRK cells.; details: Oryctolagus cuniculus; method in brief: as §2
Human alphaherpesvirus 1 = test: Inhibition of HSV-1 induced cytopathicity in PRK cells.
Vaccinia virus = test: Inhibition of Vaccinia virus induced cytopathicity in PRK cells.; details: Orthopoxvirus vaccinia
[7] = test system: Vesicular stomatitis virus; test: Inhibition of Vesicular stomatitis virus induced cytopathicity in PRK cells.
Oryctolagus cuniculus [8] = species: Oryctolagus cuniculus; test: Inhibitory effects on DNA, RNA, and Protein synthesis in rabbit kidney cells was evaluated for incorporation of [4,5-3H]leucine; details: read-out: ID50 (the source's name)
Oryctolagus cuniculus [9] = species: Oryctolagus cuniculus; test: Inhibitory effects on DNA, RNA, and Protein synthesis in rabbit kidney cells was evaluated for incorporation of [5-3H]-Urd; details: read-out: ID50 (the source's name)
[10] = test system: Vesicular stomatitis virus; test: Inhibition of Vesicular stomatitis virus induced cytopathicity in RK13 cells.; method in brief: as §1
[11] = test system: Vesicular stomatitis virus; test: Inhibition of Vesicular stomatitis virus induced cytopathicity in T-21 cells.; method in brief: as §1
Vero = test: Cytotoxic concentration against Vero cells.; details: Chlorocebus sabaeus; method in brief: as §2
Sindbis virus = test: Inhibition of Sindbis virus induced cytopathicity in vero cells.
[12] = test system: Vesicular stomatitis virus; test: Inhibition of Vesicular stomatitis virus induced cytopathicity in Vero cells.; method in brief: as §1
Measles morbillivirus = test: Inhibition of Measles virus induced cytopathicity in vero cells.
Human respirovirus 3 = test: Inhibition of parainfluenza virus-3 induced cytopathicity in vero cells.
[13] = test system: Mammalian orthoreovirus 1; test: Inhibition of Reo virus-1 induced cytopathicity in vero cells.
Poliovirus 1 = test: Inhibition of polio virus 1 induced cytopathicity in HeLa cells.; details: Enterovirus C
Oryctolagus cuniculus [14] = species: Oryctolagus cuniculus; test: Inhibitory effects on DNA, RNA, and Protein synthesis in rabbit kidney cells was evaluated for incorporation of [methyl-3H]dThd]; details: read-out: ID50 (the source's name)

Row | Compound | MIC [1] | MIC [2] | MIC [3] | MIC [4] | MIC (HK) | MIC [5] | MIC (Coxsackievirus B4) | MIC [6] | MCC (HeLa) | MCC (PRK) | MIC (Human alphaherpesvirus 1) | MIC (Vaccinia virus) | MIC [7] | MIC [10] | MIC [11] | MCC (Vero) | MIC (Sindbis virus) | MIC [12] | MIC (Measles morbillivirus) | MIC (Human respirovirus 3) | also measured
1 | CC(C)COC(=O)C(O)Cn1cnc2c(N)ncnc21 (stereo unspecified) | 300 µg/mL (≈ 1070 µM) | 100 µg/mL (≈ 358 µM) | 200 µg/mL (≈ 716 µM) | 5 µg/mL (≈ 17.9 µM) | 20 µg/mL (≈ 71.6 µM) | 1 µg/mL (≈ 3.58 µM) | > 400 µg/mL | 10 µg/mL (≈ 35.8 µM) | > 400 µg/mL | > 400 µg/mL | > 400 µg/mL | 3 µg/mL (≈ 10.7 µM) | 1 µg/mL (≈ 3.58 µM) | 30 µg/mL (≈ 107 µM) | 1 µg/mL (≈ 3.58 µM) | > 400 µg/mL | > 400 µg/mL | 30 µg/mL (≈ 107 µM) | 40 µg/mL (≈ 143 µM) | 20 µg/mL (≈ 71.6 µM) | IC50 (Oryctolagus cuniculus [8]): > 277 µg/mL; IC50 (Oryctolagus cuniculus [9]): 34 µg/mL (≈ 122 µM); MIC [13]: 150 µg/mL (≈ 537 µM); MIC (Poliovirus 1): > 400 µg/mL; IC50 (Oryctolagus cuniculus [14]): 242 µg/mL (≈ 866 µM)
2 | CCCCOC(=O)C(O)Cn1cnc2c(N)ncnc21 (stereo unspecified) | 200 µg/mL (≈ 716 µM) | 150 µg/mL (≈ 537 µM) | 300 µg/mL (≈ 1070 µM) | 7 µg/mL (≈ 25.1 µM) | 50 µg/mL (≈ 179 µM) | 2 µg/mL (≈ 7.16 µM) | > 400 µg/mL | 15 µg/mL (≈ 53.7 µM) | 400 µg/mL | 200 µg/mL | > 200 µg/mL | 3 µg/mL (≈ 10.7 µM) | 3 µg/mL (≈ 10.7 µM) | 100 µg/mL (≈ 358 µM) | 2 µg/mL (≈ 7.16 µM) | 200 µg/mL | 150 µg/mL (≈ 537 µM) | 30 µg/mL (≈ 107 µM) | 25 µg/mL (≈ 89.5 µM) | 70 µg/mL (≈ 251 µM) | IC50 (Oryctolagus cuniculus [8]): > 381 µg/mL; IC50 (Oryctolagus cuniculus [9]): 102 µg/mL (≈ 365 µM); MIC [13]: 150 µg/mL (≈ 537 µM); MIC (Poliovirus 1): > 400 µg/mL; IC50 (Oryctolagus cuniculus [14]): > 253 µg/mL
3 | Nc1ncnc2c1ncn2C[C@H](O)CO [(S)-DHPA] | > 400 µg/mL | > 400 µg/mL | > 400 µg/mL | 15 µg/mL (≈ 71.7 µM) | 50 µg/mL (≈ 239 µM) | 4 µg/mL (≈ 19.1 µM) | > 400 µg/mL | 30 µg/mL (≈ 143 µM) | > 400 µg/mL | > 400 µg/mL | > 400 µg/mL | 30 µg/mL (≈ 143 µM) | 15 µg/mL (≈ 71.7 µM) | 150 µg/mL (≈ 717 µM) | 20 µg/mL (≈ 95.6 µM) | > 400 µg/mL | > 400 µg/mL | 200 µg/mL (≈ 956 µM) | 30 µg/mL (≈ 143 µM) | 20 µg/mL (≈ 95.6 µM) | IC50 (Oryctolagus cuniculus [8]): > 400 µg/mL; IC50 (Oryctolagus cuniculus [9]): > 400 µg/mL; MIC [13]: 200 µg/mL (≈ 956 µM); MIC (Poliovirus 1): > 400 µg/mL; IC50 (Oryctolagus cuniculus [14]): > 326 µg/mL
4 | Nc1ncnc2c1ncn2CC(O)C(=O)OCCO (stereo unspecified) | > 400 µg/mL | > 400 µg/mL | > 400 µg/mL | 70 µg/mL (≈ 262 µM) | 200 µg/mL (≈ 748 µM) | 3 µg/mL (≈ 11.2 µM) | > 400 µg/mL | 70 µg/mL (≈ 262 µM) | > 400 µg/mL | > 400 µg/mL | > 400 µg/mL | 70 µg/mL (≈ 262 µM) | 30 µg/mL (≈ 112 µM) | 100 µg/mL (≈ 374 µM) | 30 µg/mL (≈ 112 µM) | > 400 µg/mL | > 400 µg/mL | 150 µg/mL (≈ 561 µM) | 30 µg/mL (≈ 112 µM) | > 200 µg/mL | IC50 (Oryctolagus cuniculus [8]): > 400 µg/mL; IC50 (Oryctolagus cuniculus [9]): > 400 µg/mL; MIC [13]: > 200 µg/mL; MIC (Poliovirus 1): > 400 µg/mL; IC50 (Oryctolagus cuniculus [14]): > 314 µg/mL
5 | CC(C)CCOC(=O)C(O)Cn1cnc2c(N)ncnc21 (stereo unspecified) | 200 µg/mL (≈ 682 µM) | 70 µg/mL (≈ 239 µM) | 200 µg/mL (≈ 682 µM) | 2 µg/mL (≈ 6.82 µM) | 10 µg/mL (≈ 34.1 µM) | 1 µg/mL (≈ 3.41 µM) | > 400 µg/mL | 3 µg/mL (≈ 10.2 µM) | 400 µg/mL | 400 µg/mL | > 400 µg/mL | 10 µg/mL (≈ 34.1 µM) | 3 µg/mL (≈ 10.2 µM) | 100 µg/mL (≈ 341 µM) | 1 µg/mL (≈ 3.41 µM) | 400 µg/mL | 200 µg/mL (≈ 682 µM) | 15 µg/mL (≈ 51.1 µM) | 12 µg/mL (≈ 40.9 µM) | > 200 µg/mL | IC50 (Oryctolagus cuniculus [8]): 228 µg/mL (≈ 777 µM); IC50 (Oryctolagus cuniculus [9]): 29 µg/mL (≈ 98.9 µM); MIC [13]: 30 µg/mL (≈ 102 µM); MIC (Poliovirus 1): > 400 µg/mL; IC50 (Oryctolagus cuniculus [14]): 114 µg/mL (≈ 389 µM)
6 | CCCOC(=O)C(O)Cn1cnc2c(N)ncnc21 (stereo unspecified) | > 400 µg/mL | 300 µg/mL (≈ 1130 µM) | > 400 µg/mL | 10 µg/mL (≈ 37.7 µM) | 200 µg/mL (≈ 754 µM) | 3 µg/mL (≈ 11.3 µM) | > 400 µg/mL | 50 µg/mL (≈ 188 µM) | > 400 µg/mL | 100 µg/mL | > 100 µg/mL | 3 µg/mL (≈ 11.3 µM) | 1 µg/mL (≈ 3.77 µM) | 2 µg/mL (≈ 7.54 µM) | 7 µg/mL (≈ 26.4 µM) | > 400 µg/mL | > 200 µg/mL | 150 µg/mL (≈ 565 µM) | 100 µg/mL (≈ 377 µM) | 100 µg/mL (≈ 377 µM) | IC50 (Oryctolagus cuniculus [8]): > 400 µg/mL; IC50 (Oryctolagus cuniculus [9]): 168 µg/mL (≈ 633 µM); MIC [13]: 200 µg/mL (≈ 754 µM); MIC (Poliovirus 1): > 400 µg/mL; IC50 (Oryctolagus cuniculus [14]): > 276 µg/mL
7 | COCCOC(=O)C(O)Cn1cnc2c(N)ncnc21 (stereo unspecified) | > 400 µg/mL | > 400 µg/mL | > 400 µg/mL | 7 µg/mL (≈ 24.9 µM) | > 400 µg/mL | 7 µg/mL (≈ 24.9 µM) | > 400 µg/mL | 20 µg/mL (≈ 71.1 µM) | > 400 µg/mL | > 400 µg/mL | > 400 µg/mL | 30 µg/mL (≈ 107 µM) | 7 µg/mL (≈ 24.9 µM) | 70 µg/mL (≈ 249 µM) | 15 µg/mL (≈ 53.3 µM) | > 400 µg/mL | > 400 µg/mL | 300 µg/mL (≈ 1070 µM) | 400 µg/mL (≈ 1420 µM) | 300 µg/mL (≈ 1070 µM) | MIC [13]: 70 µg/mL (≈ 249 µM); MIC (Poliovirus 1): > 400 µg/mL
8 | Nc1ncnc2c1ncn2CC(O)C(=O)OC1CCCCC1 (stereo unspecified) | 70 µg/mL (≈ 229 µM) | 40 µg/mL (≈ 131 µM) | > 200 µg/mL | 7 µg/mL (≈ 22.9 µM) | > 200 µg/mL | 2 µg/mL (≈ 6.55 µM) | > 100 µg/mL | 30 µg/mL (≈ 98.3 µM) | 100 µg/mL | 100 µg/mL | 100 µg/mL (≈ 328 µM) | 3 µg/mL (≈ 9.83 µM) | 1 µg/mL (≈ 3.28 µM) | 70 µg/mL (≈ 229 µM) | 1 µg/mL (≈ 3.28 µM) | 100 µg/mL | > 100 µg/mL | > 100 µg/mL | 15 µg/mL (≈ 49.1 µM) | > 40 µg/mL | MIC [13]: 7 µg/mL (≈ 22.9 µM); MIC (Poliovirus 1): > 100 µg/mL
9 | CCC(C)OC(=O)C(O)Cn1cnc2c(N)ncnc21 (stereo unspecified) | > 400 µg/mL | > 400 µg/mL | > 400 µg/mL | 1 µg/mL (≈ 3.58 µM) | > 400 µg/mL | 7 µg/mL (≈ 25.1 µM) | > 400 µg/mL | 30 µg/mL (≈ 107 µM) | > 400 µg/mL | > 400 µg/mL | > 400 µg/mL | 3 µg/mL (≈ 10.7 µM) | 1 µg/mL (≈ 3.58 µM) | 15 µg/mL (≈ 53.7 µM) | 1 µg/mL (≈ 3.58 µM) | > 400 µg/mL | 300 µg/mL (≈ 1070 µM) | 150 µg/mL (≈ 537 µM) | 40 µg/mL (≈ 143 µM) | 200 µg/mL (≈ 716 µM) | MIC [13]: 70 µg/mL (≈ 251 µM); MIC (Poliovirus 1): > 400 µg/mL
